# Reference: publication PMC4956517 (Experimental hematology, 2016)
# Entries after “also recorded” stand apart in the source; their conditions may differ.
# Tests used:
# [1] = tested on: EPOR (UT7epo cells); experiment: Western blotting of EPOR forms in UT7epo cells; format: cell-based, human; conditions: versus rHu-EPO
# Outline: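 UT7epo cells were cultured in test compound or rHu-EPO at varied, biologically matched doses. For extended time-courses, medium plus ligand was replaced daily. Western blots over the time-course were probed with rabbit monoclonal anti-hEPOR IC-c1.1, with anti-GAPDH as loading control.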
# [2] = cited from earlier work
# [3] = tested on: endogenous cell surface EPOR (UT7epo cells); experiment: Flow cytometry of endogenous cell surface EPOR in UT7epo cells; format: cell-based, human; conditions: versus rHu-EPO at matched doses (1.5U/mL vs 2.1 nM, 2.0 U/mL vs 2.8nM); days 4 and 8; antibody EC-c38.5; median and mean fluorescence intensities, clear statistical significance; n=3
# [4] = biological target: T1, hEPOR-Fc construct (EPOR extracellular domain-IgFc) (Homo sapiens, UniProt P19235); experiment: Surface plasmon resonance; format: binding; conditions: Biacore
# T1 sequence (P19235 25-250 limits assumed): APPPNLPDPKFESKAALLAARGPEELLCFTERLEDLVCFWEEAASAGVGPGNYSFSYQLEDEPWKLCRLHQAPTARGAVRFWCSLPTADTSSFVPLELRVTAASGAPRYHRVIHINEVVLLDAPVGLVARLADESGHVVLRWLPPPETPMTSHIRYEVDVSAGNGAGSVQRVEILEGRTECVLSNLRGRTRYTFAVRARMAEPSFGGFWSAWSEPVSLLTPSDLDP
# [5] = tested on: EPOR transcript; experiment: Quantitative RT-PCR of EPOR transcript levels; format: cell-based, human; conditions: peginesatide vs rHu-EPO; data not shown
Substance,processing of the EPOR to lower molecular weight forms ([1]; peginesatide as the EPOR ligand),"levels of full-length EPOR-68K receptor forms ([1]; time-course, antibody IC-c1.1)","levels of lower molecular weight EPOR-36K form ([1]; time-course, antibody IC-c1.1)","allergenic side-effects ([2]; first-time recipients, ref Bennett, et al 2014)","anaphylactic reactions ([2]; ref Bennett, et al 2014)",cell surface EPOR levels [3],stability of binding to the EPOR ([4]; ECD-EPOR-Fc immobilized at 675 RU and 225 RU),"EPOR residence time, ratio to that of rHu-EPO ([4]; estimated, greater than that of rHu-EPO, immobilized ECD-EPOR-Fc) [fold]",EPOR transcript levels [5],"TPO-reactive antibody formation ([2]; clinical trials, ref Basser 2002)"
peginesatide,observed trends towards apparent lessened processing of the EPOR to lower molecular weight forms,elevated levels of full-length EPOR-68K receptor forms,no such increases were observed,can also somehow stimulate allergenic reactivity; also recorded: allergenic side-effects in certain first-time recipients,rare fatal anaphylaxis; also recorded: severe anaphylactic reactions infrequently experienced,notably elevated cell surface EPOR levels,uniquely highly stable binding to the EPOR,17.1,no differential effects,
rHu-TPO: Thrombopoietin (TPO); effective in stimulating megakaryocyte and platelet production,,,,,,,,,,induce TPO- reactive antibody formation
